# The list is not random: actives were taken first. Their share in the collection is about 2.3%.
# STAT3 activator – activators of IL-6 induced STAT3 signaling. U3A cells, IL-6 STAT3-luciferase reporter, luminescence; 100% = signal with IL-6 EC80 alone. activation (% of control), % at 5.6 µM. actives 0.91% (n = 190,000). AID 871;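 active = activation above the screen-wide mean of compound activation plus 3 SD, cut at about 130% in these data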;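 also: 0% = background luminescence of wells with medium and substrate only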
#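 system = STAT3-luciferase reporter U3A cells | reagent = IL-6 stimulus at 33 ng/mL final | timing = 1 h compound pre-exposure, 6 h IL-6 stimulation, 37 °C | measured by = luminescence | evaluation = % activation versus median of IL-6-stimulated wells | control set = IL-6-only wells as 100% reference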
# HSP90 refold inh – HSP90 refolding inhibition in rabbit reticulocyte lysate; luciferase refolding luminescence, 3 h; inhibition, % at 5.6 µM; actives 0.91% (n = 290,000);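 active = inhibition above the screen-wide mean plus 3 SD, computed separately per campaign, cut at about 16% in these data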;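 also: 0% = DMSO wells and 100% = 60 µM geldanamycin wells; inhibitors lower the luminescence because luciferase stays unfolded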
# STAT1 inh – inhibitors of IFN-gamma induced STAT1 signaling; actives 0.35% (n = 200,000); NIH 3T3 STAT1-luciferase reporter, luminescence; inhibition, % at 5.5 µM;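 active = inhibition above a set limit, the mean inhibition across all tested compounds plus 3 SD, cut at about 34% in these data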;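 also: 0% = IFN-gamma with DMSO and 100% = IFN-gamma with 300 µM nifuroxazide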
# STAT3 inh – STAT3 signaling inhibition; inhibition, % at 5.5 µM; U3A cells, IL-6 STAT3-luciferase reporter, luminescence; host cell line lacks STAT1; actives 0.89% (n = 190,000);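 active = inhibition above the mean inhibition across all screened compounds plus 3 SD, cut at about 44% in these data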;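 also: 0% = DMSO only wells and 100% = 100 µM nifuroxazide control wells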
# PPC-1+TRAIL kill – compounds killing PPC-1 cancer cells with TRAIL present (potentiator screen, no TRAIL-free arm); cell killing (% activity), % at 4 µM or 5 µM; PPC-1 cells + TRAIL, ATPLite viability luminescence; actives 0.41% (n = 220,000);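 active = cell killing above 50% in the first pass at 4 µM, then a duplicate retest at 5 µM averaging 50% or more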;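 also: plate controls were cells with TRAIL plus DMSO for no effect and medium-only wells lacking cells for full effect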
# TRAIL sens C8 – sensitizes caspase-8 expressing cells to TRAIL; NB7+C8 cells + TRAIL, ATPlite viability luminescence; inhibition (viability loss, TRAIL sensitization), % at 10 µM; actives 1% (n = 360,000);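 active = compounds causing at least 50% loss of cell viability in the single-dose screen, relative to plate controls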
# PPC-1 tox – kills PPC-1 cells; PPC-1 viability, ATPlite luminescence, overnight; actives 50% (n = 1,200); cytotoxicity, % at 5 µM; shares compounds with PPC-1+TRAIL kill;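 active = reconfirmed compounds whose average cytotoxicity reaches 50% or more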;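 also: 0% = DMSO-treated cells and 100% = wells holding medium but no cells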
# HSP90 confirm – confirmation of HSP90 inhibitors; shares compounds with HSP90 refold inh; rabbit reticulocyte lysate, luciferase refolding luminescence, 3 h; inhibition, % at 5.9 µM; actives 64% (n = 2,300); AID 1846; in the data active = inhibition above about 18%;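 also: 0% = vehicle wells and 100% = reference inhibitor wells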
# luciferase ctr – counter-screen for HSP90 inhibitors: inhibitors of firefly luciferase | purified native firefly luciferase, luminescence | inhibition, % at 5.9 µM | shares compounds with HSP90 refold inh | actives 48% (n = 2,300);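 active = inhibition above the mean inhibition of all tested sample wells plus 3 SD, cut at about 10% in these data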;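 also: 0% = DMSO with luciferase and 100% = wells lacking luciferase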
# Target sequence (P08659 whole entry, looked up): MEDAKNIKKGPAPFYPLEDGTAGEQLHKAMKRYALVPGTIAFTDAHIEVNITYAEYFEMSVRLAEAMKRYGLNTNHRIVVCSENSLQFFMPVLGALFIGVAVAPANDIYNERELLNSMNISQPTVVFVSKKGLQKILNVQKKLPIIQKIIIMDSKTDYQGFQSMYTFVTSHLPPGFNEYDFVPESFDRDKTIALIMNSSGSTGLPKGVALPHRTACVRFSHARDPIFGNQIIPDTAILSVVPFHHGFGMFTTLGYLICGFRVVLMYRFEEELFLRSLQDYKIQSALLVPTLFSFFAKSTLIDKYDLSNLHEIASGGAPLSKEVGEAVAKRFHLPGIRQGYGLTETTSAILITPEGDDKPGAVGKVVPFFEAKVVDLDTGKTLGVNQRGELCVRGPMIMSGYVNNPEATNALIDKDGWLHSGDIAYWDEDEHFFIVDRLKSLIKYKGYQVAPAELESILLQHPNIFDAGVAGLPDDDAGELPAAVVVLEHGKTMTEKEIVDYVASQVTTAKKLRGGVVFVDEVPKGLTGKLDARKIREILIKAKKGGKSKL
# Active calls of the source: *; . = no result given.
SMILES,STAT3 activator,HSP90 refold inh,STAT1 inh,STAT3 inh,PPC-1+TRAIL kill,TRAIL sens C8,PPC-1 tox,HSP90 confirm,luciferase ctr
CCC(=O)N(C)C[C@H]1Oc2cc(-c3cccnc3)ccc2S(=O)(=O)N([C@H](C)CO)C[C@H]1C,.,.,.,.,.,2,.,.,.
COC(=O)c1ccc(NC(=O)CC2C(=O)N(c3ccc(C)cc3)C(=O)N2CC(C)C)cc1 (centres undefined),94,3,2,7,10,-3,.,.,.
Cc1cccc(-n2cccc2)c1C#N,107,0,-1,-2,18,-3,9,.,.
CCOc1ccc(C(=O)Nc2cc(C)ccn2)cc1,24,50*,75*,93*,91*,90*,90*,75*,58*
O=c1c(Cl)c(N2CCCCC2)cnn1-c1nc2ccccc2[nH]1,13,65*,71*,103*,92*,87*,92*,86*,80*
Cc1ccc(/C=C/c2nc3ccccc3s2)s1,43,46*,44*,70*,85*,67*,83*,80*,74*
Cc1ccc(C(=O)Nc2cc3ccccc3oc2=O)cc1,10,50*,94*,106*,72*,82*,72*,98*,92*
Fc1ccc(OCc2nnc(SCCN3CCOCC3)o2)cc1,102,1,4,2,8,5,.,.,.
O=C(NCc1ccccn1)C(=O)N/N=C/c1ccc2c(c1)OCO2,103,-2,-18,0,4,1,9,.,.
CC(=O)c1sc(NC(=O)CCS(=O)(=O)c2ccc(Cl)cc2)nc1C,.,.,.,.,.,2,.,.,.
CCOC(=O)[C@H]1[C@H]2COc3cc(OC)ccc3[C@@H]2N2C(=O)CN(Cc3ccc(C)cc3)C(=O)[C@@]12C,.,.,.,.,.,-12,.,.,.
COc1ccccc1NCC(=O)NN=C1CCS(=O)(=O)c2ccc(F)cc21,.,.,.,.,.,3,.,.,.
Cc1cc(C)c2c(N)c(C(=O)Nc3nccs3)sc2n1,54,30*,48*,58*,82*,81*,81*,62*,51*
COc1ccc(-c2cc(=O)c3c(O)c(OC)c(O)cc3o2)cc1,.,20*,0,.,64*,70*,64*,46*,41*
Cc1cnc(NC(=O)COc2ccccc2Cl)s1,26,58*,61*,92*,60*,77*,59*,79*,78*
Cc1ccc(OCc2nc(-c3ccccn3)no2)c(Br)c1,34,40*,48*,83*,35,59*,37,65*,61*
O=C(Nc1nccs1)c1cn2ccccc2n1,.,33*,.,.,61*,40,59*,54*,43*
COc1ccc(Nc2nc(N)nc(CSc3nccn3C)n2)cc1,118,2,-30,-19,18,8,.,.,.
COc1ccc(C(=O)Nc2ccccc2C(=O)N/N=C/c2ccncc2)cc1OC,.,29*,.,.,96*,94*,96*,61*,19*
CCc1ccc(/C=N/NC(=O)c2ccccn2)cc1,.,23*,.,.,72*,82*,71*,73*,65*
COc1ccc(N2CCN(Cc3oc(CO)cc(=O)c3O)CC2)cc1,107,0,9,-3,5,-8,10,.,.
Cc1cc(N=Nc2ccc(Cl)cc2)cc(CN2CCOCC2)c1O,.,-1,.,.,14,-1,.,.,.
COc1ccc(C(=O)Nc2ccc(C)cn2)c(OC)c1,13,88*,82*,105*,88*,91*,88*,88*,82*
Cc1ccc(N2C(=O)N(c3ccc(C)cc3)C3CS(=O)(=O)CC32)cc1 (centres undefined),94,3,-1,9,-3,-4,.,.,.
CCc1ccn2cc(-c3ccc4c(c3)OCO4)nc2c1,.,73*,.,.,92*,92*,91*,86*,85*
SMILES,STAT3 activator,HSP90 refold inh,STAT1 inh,STAT3 inh,PPC-1+TRAIL kill,TRAIL sens C8,PPC-1 tox,HSP90 confirm,luciferase ctr
CCn1c(C)nc2cc(C(=O)N/N=C/c3ccccc3)ccc21,91,-3,-48,16,11,6,.,.,.
Cc1cc2nc(-c3ccc(NC(=O)C(C)C)cc3)oc2cc1C,96,0,-86,5,12,21,.,.,.
C=CCn1cc(C(=O)N2CCc3ccccc3C2)c(=O)c2cc(S(=O)(=O)N(CC)CC)ccc21,102,1,-3,1,12,24,.,.,.
c1ccc2nc(-c3nc4ccccc4[nH]3)ccc2c1,34,26*,39*,83*,87*,90*,84*,72*,62*
COc1ccc(N=Nc2ccc(O)c3ncccc23)cc1,.,0,.,.,39,31,49,.,.
COC(=O)c1nc2n(n1)C(c1ccc(OC)c(OC)c1OC)C1=C(CCCC1=O)N2 (centres undefined),96,5,-4,11,15,4,12,.,.
O=C(c1ccc(CSc2nc3ccncc3[nH]2)cc1)N1CCCCCC1,.,27*,.,.,81*,81*,83*,51*,27*
Cc1ccc(NCc2ccccc2O)c(C)c1,90,-3,-7,17,10,2,10,.,.
O=C(Nc1ccc2c(c1)OCCO2)c1ccc(Cl)c(Cl)c1,.,4,.,.,.,6,.,.,.
CC1(C)Cc2nc3sc4c(SCC(=O)O)ncnc4c3cc2CO1,.,19*,.,.,71*,76*,75*,31*,7
CC(=O)c1ccc(N2CCN(C(=O)/C=C/c3ccc4ccccc4n3)CC2)cc1,93,1,-4,13,6,-6,.,.,.
O=C(N/N=C/c1ccccc1[N+](=O)[O-])c1ccc2c(c1)OCCO2,.,22*,.,.,93*,93*,93*,58*,36*
COc1ccc2nc(NC(=O)c3ccco3)sc2c1,.,41*,.,.,.,67*,.,58*,56*
O=C(NC(=O)c1ccccc1O)c1ccc2c(c1)CCO2,.,19*,.,.,69*,74*,68*,24*,-2
CC(=O)c1sc2c(c1OC(=O)c1ccc(Cl)cc1)c(=O)n(-c1ccccc1)c(=S)n2-c1ccccc1,.,.,.,.,.,10,.,.,.
Cc1ccc(-c2cc3c(nn2)-c2ccccc2C3=O)cc1,.,28*,.,.,90*,93*,92*,75*,89*
Cc1ccc(C(C)NC(=O)Cc2cccs2)cc1C (centres undefined),.,3,.,.,.,1,.,.,.
C(=N\Nc1ccc2ccccc2n1)/c1ccc2c(c1)OCCO2,13,68*,89*,108*,71*,81*,75*,93*,92*
COc1cccc(C(=O)Nc2cc(C)c3c(=O)oc4ccccc4c3n2)c1,.,.,.,.,22,33,.,.,.
N/C(=N\OC(=O)c1ccccc1Cl)c1ccccn1,46,73*,78*,69*,66*,79*,70*,68*,89*
